Eleven molecules from ChEMBL document CHEMBL3853309, “Lovastatin Analogues from the Soil-Derived Fungus Aspergillus sclerotiorum PSU-RSPG178” (J Nat Prod, 2016) can be followed below.

The source made the active and inactive calls. No cut-off for these calls is given here.

Data set [1] can be described thus: Cytotoxicity against human KB cells by resazurin microplate assay. The data set is classed as functional, cell-based. Summed up: (§1)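 KB and MCF-7 cells assayed by resazurin microplate method; positive controls ellipticine and doxorubicin for KB, doxorubicin and tamoxifen for MCF-7.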
Background: Resazurin is reduced to fluorescent resorufin, in cell work by metabolically active cells.

A short description of data set [2]: Cytotoxicity against African green monkey Vero cells. It is filed as toxicity, cell-based. Particulars: African green monkey (Chlorocebus sabaeus). Summed up: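 Vero (African green monkey kidney fibroblast) cells tested in triplicate by the Hunt et al. method; ellipticine positive control.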
The target of data set [3] is T1, 3-hydroxy-3-methylglutaryl-coenzyme A reductase (Homo sapiens) (UniProt P04035).
T1 sequence (whole entry): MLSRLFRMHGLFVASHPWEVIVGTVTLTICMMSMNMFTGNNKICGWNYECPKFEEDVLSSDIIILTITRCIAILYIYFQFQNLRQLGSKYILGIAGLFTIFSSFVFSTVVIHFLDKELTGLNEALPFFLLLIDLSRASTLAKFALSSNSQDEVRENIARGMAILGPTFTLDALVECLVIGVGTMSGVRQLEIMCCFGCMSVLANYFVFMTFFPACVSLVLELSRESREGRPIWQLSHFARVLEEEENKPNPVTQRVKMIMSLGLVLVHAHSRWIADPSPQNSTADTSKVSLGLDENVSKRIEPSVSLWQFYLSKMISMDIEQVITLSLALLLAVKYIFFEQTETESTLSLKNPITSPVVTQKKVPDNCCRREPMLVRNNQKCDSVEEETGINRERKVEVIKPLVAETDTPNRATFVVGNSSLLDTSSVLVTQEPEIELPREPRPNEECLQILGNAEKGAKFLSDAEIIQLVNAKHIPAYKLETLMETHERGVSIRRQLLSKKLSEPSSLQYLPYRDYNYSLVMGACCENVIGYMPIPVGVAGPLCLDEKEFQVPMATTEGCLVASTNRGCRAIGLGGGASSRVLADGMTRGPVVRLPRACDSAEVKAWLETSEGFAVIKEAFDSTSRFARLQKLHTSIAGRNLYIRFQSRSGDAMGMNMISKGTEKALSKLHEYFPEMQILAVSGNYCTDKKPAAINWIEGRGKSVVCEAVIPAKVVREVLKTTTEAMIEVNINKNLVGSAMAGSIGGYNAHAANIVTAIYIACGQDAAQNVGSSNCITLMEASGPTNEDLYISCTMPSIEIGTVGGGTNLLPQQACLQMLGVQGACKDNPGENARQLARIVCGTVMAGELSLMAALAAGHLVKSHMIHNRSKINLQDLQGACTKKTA
Briefly: Inhibition of human HMGR catalytic domain at 200 uM using HMG-CoA as substrate measured every 20 secs for 10 mins relative to control. Summed up: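 Sigma HMG-CoA reductase kit, modified: 1× assay buffer, NADPH, HMG-CoA (800 μM final), test compound at 200 μM final; reaction started by adding human HMGR catalytic domain (0.6 μM final) at 37 °C. NADPH oxidation followed at 340 nm for 10 min, 20 s intervals.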

Data set [4] is described as follows: Cytotoxicity against human MCF7 cells by resazurin microplate assay. The data set is classed as functional, cell-based. A digest of the protocol: as §1
Data set [5] addresses T1, 3-hydroxy-3-methylglutaryl-coenzyme A reductase (Homo sapiens). As to the kind of experiment: Binding affinity to human HMGR catalytic domain at 50 uM in presence of 800 to 3200 uM HMG-CoA as substrate measured every 20 secs for 10 mins. A digest of the protocol:
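Direct-interaction test: compound at 50 μM with HMG-CoA at 800, 1600 and 3200 μM, plus NADPH and human HMGR catalytic domain at 37 °C. Activity read at 340 nm for 10 min at 20 s intervals, reported as percent inhibition versus untreated control; n = 3.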

In data set [6] the target is T2, 3-hydroxy-3-methylglutaryl-coenzyme A reductase (Homo sapiens, UniProt P04035).
T2 sequence (P04035 whole entry): T1 sequence (whole entry)
As to the kind of experiment: Inhibition of human HMGR catalytic domain using 800 uM HMG-CoA as substrate measured every 20 secs for 10 mins. Summed up:
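Dose-response format of the kit assay: 1× buffer, NADPH, 800 μM HMG-CoA, graded compound concentrations, human HMGR catalytic domain 0.6 μM final added to start at 37 °C.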

The next data set deals with Plasmodium falciparum. As to the kind of experiment: Antimalarial activity against multi-drug-resistant Plasmodium falciparum K1 by microculture radioisotope technique. It is filed as functional. A digest of the protocol:
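Parasite: P. falciparum K1 (multidrug-resistant). Growth inhibition read by a microculture radioisotope method adapted from a published protocol. Dihydroartemisinine and mefloquine served as reference standards.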

Data set [7] deals with T1, 3-hydroxy-3-methylglutaryl-coenzyme A reductase (Homo sapiens). Particulars: 1 uM.

Usually IC50 stands for the concentration that gives 50% inhibition. Broadly, the inhibition is the change of the read-out against control, counted positive when it falls. Consider `CC[C@H](C)C(=O)O[C@H]1C[C@@H](C)C[C@@H]2C=C[C@H](C)[C@H](CC[C@@H]3CC=CC(=O)O3)[C@@H]12`, for which the half-maximal inhibitory concentration (IC50) turned out to be 15.2 µM in data set [1] and 14.5 µM in data set [2]. Also, the inhibition in data set [3] was 17.2%.

As for `Cc1c2ccncc2c(C)c2c1[nH]c1ccccc12` [ELLIPTECINE], the figures for the IC50 in data set [1] and in data set [2] were 2.03 µM and 1 µM, respectively.

Consider `CC[C@H](C)C(=O)O[C@H]1C[C@@H](C)[C@H](OC(C)=O)C2=C[C@@H](OC(C)=O)[C@H](C)[C@H](CC[C@@H]3CC=CC(=O)O3)[C@H]21`, for which the IC50 in data set [1] worked out at 19.8 µM; in data set [4], 74.7 µM; in data set [2], 8.4 µM. For the same molecule, in data set [3], the inhibition is 20.4%.

As for `CC[C@H](C)C(=O)O[C@H]1C[C@@H](C)C=C2C=C[C@H](C)[C@H](CC[C@@H]3C[C@@H](O)CC(=O)O3)[C@H]21` [LOVASTATIN], the IC50 came out at 15.6 µM in data set [1] and 2.2 µM in data set [2]. This molecule also had an inhibition in data set [3] of 42%. Besides, in data set [5], the outcome was Active.

On to `CC[C@H](C)C(=O)O[C@H]1C[C@@H](C)C=C2C=C[C@H](C)[C@H](CC[C@@H]3CC=CC(=O)O3)[C@H]21`, for which the IC50 in data set [1] stood at 20.1 µM; in data set [4], 57.3 µM; in data set [2], 8.1 µM. In addition, the inhibition in data set [3] was found to be 8.4%.

In turn, `CC/C(=C(\c1ccccc1)c1ccc(OCCN(C)C)cc1)c1ccccc1` [TAMOXIFEN] displayed an IC50 in data set [4] of 6.99 µM.

In the case of `CC[C@H](C)C(=O)O[C@H]1C[C@@H](C)[C@H](O)C2=C[C@@H](O)[C@H](C)[C@H](CC[C@@H]3CC=CC(=O)O3)[C@H]21`, the half-inhibitory concentration (IC50) in data set [1] was 31.6 µM; in data set [2], 40 µM; in data set [6], 387 µM. This molecule registered an inhibition in data set [3] of 50%. Moreover, the outcome in data set [5] was Active.

Molecule `O[C@@H](c1cc(C(F)(F)F)nc2c(C(F)(F)F)cccc12)[C@H]1CCCCN1` [(S,R)-MEFLOQUINE] came in with an IC50 with Plasmodium falciparum of 0.0269 µM.

Turning to `C[C@H]1[C@@H](O)O[C@@H]2O[C@@]3(C)CC[C@H]4[C@H](C)CC[C@@H]1[C@@]24OO3` [ARTENIMOL], it took 0.0023 µM to reach half-maximal inhibition with Plasmodium falciparum (IC50).

For the molecule `COc1cccc2c1C(=O)c1c(O)c3c(c(O)c1C2=O)C[C@@](O)(C(=O)CO)C[C@@H]3O[C@H]1C[C@H](N)[C@H](O)[C@H](C)O1` [DOXORUBICIN], the IC50 in data set [4] was 6.75 µM.

In the case of `CC[C@H](C)C(=O)O[C@H]1C[C@H](O)C=C2C=C[C@H](C)[C@H](CC[C@@H](O)C[C@@H](O)CC(=O)O)[C@H]21`, the inhibition in data set [7] was 90.4%.
